# How the values were obtained:
# Pseudomonas aeruginosa [1] = experiment: Antibacterial activity against Pseudomonas aeruginosa PAO1 harboring siderophore receptor fpvA mutant in medium containing aztreonam and low-Fe by CLSI broth microdilution method; type: functional
# Pseudomonas aeruginosa [2] = experiment: Antibacterial activity against Pseudomonas aeruginosa PAO1 in Mueller-Hinton broth medium by CLSI broth microdilution method; type: functional
# Outline: (§1)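 MIC by CLSI broth microdilution in standard Mueller Hinton broth. Tested against wild-type P. aeruginosa PAO1 and an isogenic panel lacking one or more siderophore receptors.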
# Pseudomonas aeruginosa [3] = experiment: Ratio of MIC for Pseudomonas aeruginosa PAO1 harboring siderophore receptor pfeA mutant to MIC for wild type Pseudomonas aeruginosa PAO1 in medium containing low-Fe by CLSI broth microdilution method; type: functional
# Outline: (§2)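 Ratio of strain MIC to PAO1 MIC. Both MICs were obtained by CLSI broth microdilution in iron-depleted modified Mueller Hinton broth. A shift greater than 4× versus the parent was read as the deleted receptor(s) taking part in uptake.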
# Pseudomonas aeruginosa [4] = experiment: Ratio of MIC for wild type Pseudomonas aeruginosa PAO1 in MHB medium to MIC for wild type Pseudomonas aeruginosa PAO1 in medium containing low-Fe by CLSI broth microdilution method; type: functional
# Outline: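 MICs for wild-type P. aeruginosa PAO1 were determined by CLSI broth microdilution in standard Mueller Hinton broth and, in parallel, in a modified broth depleted of iron to mimic the low-iron in vivo environment. The ratio compares the MIC in standard MHB with the MIC in iron-depleted broth.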
# [5] = Displacement of fluorescent Bocillin FL from Pseudomonas aeruginosa PBP3
# Pseudomonas aeruginosa [6] = experiment: Ratio of MIC for Pseudomonas aeruginosa PAO1 harboring siderophore receptor piuA and fptA double mutant to MIC for wild type Pseudomonas aeruginosa PAO1 in medium containing low-Fe by CLSI broth microdilution method; type: functional
# Outline: (§3)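 CLSI broth microdilution MICs in a modified Mueller-Hinton broth depleted of iron to mimic low in vivo iron. Tested against wild-type PAO1 and isogenic siderophore receptor knockout strains. Reported as the knockout-strain MIC divided by the PAO1 MIC in the same iron-depleted medium.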
# Pseudomonas aeruginosa [7] = experiment: Antibacterial activity against Pseudomonas aeruginosa PAO1 harboring siderophore receptor pirA mutant in Mueller-Hinton broth medium by CLSI broth microdilution method; type: functional; outline: as §1
# Pseudomonas aeruginosa [8] = experiment: Antibacterial activity against Pseudomonas aeruginosa PAO1 harboring siderophore receptor pirA mutant in medium containing aztreonam and low-Fe by CLSI broth microdilution method; type: functional
# Pseudomonas aeruginosa [9] = experiment: Antibacterial activity against Pseudomonas aeruginosa PAO1 harboring siderophore receptor pfeA mutant in Mueller-Hinton broth medium by CLSI broth microdilution method; type: functional; outline: as §1
# Pseudomonas aeruginosa [10] = experiment: Antibacterial activity against Pseudomonas aeruginosa PAO1 harboring siderophore receptor piuA and pfeA double mutant in Mueller-Hinton broth medium by CLSI broth microdilution method; type: functional; outline: as §1
# Escherichia coli [11] = experiment: Antibacterial activity against Escherichia coli DH5alpha by CLSI broth microdilution method; type: functional; details: DH5[alpha]
# Pseudomonas aeruginosa [12] = experiment: Ratio of MIC for Pseudomonas aeruginosa PAO1 harboring siderophore receptor pirA mutant to MIC for wild type Pseudomonas aeruginosa PAO1 in medium containing aztreonam and low-Fe by CLSI broth microdilution method; type: functional
# Pseudomonas aeruginosa [13] = experiment: Ratio of MIC for Pseudomonas aeruginosa PAO1 harboring siderophore receptor pirA and pfeA double mutant to MIC for wild type Pseudomonas aeruginosa PAO1 in medium containing low-Fe by CLSI broth microdilution method; type: functional; outline: as §2
# Pseudomonas aeruginosa [14] = experiment: Antibacterial activity against Pseudomonas aeruginosa PAO1 harboring siderophore receptor piuA and fpvA double mutant in Mueller-Hinton broth medium by CLSI broth microdilution method; type: functional; outline: as §1
# Pseudomonas aeruginosa [15] = experiment: Ratio of MIC for Pseudomonas aeruginosa PAO1 harboring siderophore receptor piuA and pirA double mutant to MIC for wild type Pseudomonas aeruginosa PAO1 in Mueller-Hinton broth medium by CLSI broth microdilution method; type: functional
# Outline: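 Broth microdilution MIC per CLSI in standard Mueller-Hinton broth, run against wild-type P. aeruginosa PAO1 and isogenic PAO1 strains lacking one or more siderophore receptors. Value is the mutant-strain MIC divided by the PAO1 MIC.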
# Pseudomonas aeruginosa [16] = experiment: Antibacterial activity against Pseudomonas aeruginosa PAO1 harboring siderophore receptor fptA mutant in Mueller-Hinton broth medium by CLSI broth microdilution method; type: functional; outline: as §1
# Escherichia coli [17] = experiment: Antibacterial activity against Escherichia coli EC-28 by CLSI broth microdilution method; type: functional
# [18] = Displacement of fluorescent Bocillin FL from Pseudomonas aeruginosa PBP2
# Pseudomonas aeruginosa [19] = experiment: Antibacterial activity against Pseudomonas aeruginosa PAO1 harboring siderophore receptor piuA and fpvA double mutant in medium containing aztreonam and low-Fe by CLSI broth microdilution method; type: functional
# Pseudomonas aeruginosa [20] = experiment: Ratio of MIC for Pseudomonas aeruginosa PAO1 harboring siderophore receptor pfeA mutant to MIC for wild type Pseudomonas aeruginosa PAO1 in Mueller-Hinton broth medium by CLSI broth microdilution method; type: functional
# Outline: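 Receptor-deficient PAO1 strain MIC divided by parent PAO1 MIC. Both MICs were obtained by CLSI broth microdilution in standard Mueller Hinton broth. A shift greater than 4× was taken to indicate that the deleted receptor(s) take part in drug uptake.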
# Pseudomonas aeruginosa [21] = experiment: Antibacterial activity against Pseudomonas aeruginosa PAO1 harboring siderophore receptor fptA mutant in medium containing low-Fe by CLSI broth microdilution method; type: functional
# Outline: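 MIC by CLSI broth microdilution in a modified Mueller Hinton broth depleted of iron to mimic the low-iron in vivo environment. Tested against PAO1 and isogenic strains lacking one or more siderophore receptors.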
# Pseudomonas aeruginosa [22] = experiment: Antibacterial activity against Pseudomonas aeruginosa PAO1 harboring siderophore receptor piuA mutant in Mueller-Hinton broth medium by CLSI broth microdilution method; type: functional; outline: as §1
# Pseudomonas aeruginosa [23] = experiment: Ratio of MIC for Pseudomonas aeruginosa PAO1 harboring siderophore receptor piuA and fpvA double mutant to MIC for wild type Pseudomonas aeruginosa PAO1 in medium containing low-Fe by CLSI broth microdilution method; type: functional; outline: as §3
# Pseudomonas aeruginosa [24] = experiment: Antibacterial activity against Pseudomonas aeruginosa PAO1 harboring siderophore receptor fptA mutant in medium containing aztreonam and low-Fe by CLSI broth microdilution method; type: functional
# Pseudomonas aeruginosa [25] = experiment: Antibacterial activity against Pseudomonas aeruginosa PAO1 harboring siderophore receptor piuA and fptA double mutant in Mueller-Hinton broth medium by CLSI broth microdilution method; type: functional; outline: as §1
# Pseudomonas aeruginosa [26] = experiment: Antibacterial activity against Pseudomonas aeruginosa PAO1 by CLSI broth microdilution method; type: functional
# Escherichia coli [27] = experiment: Antibacterial activity against Escherichia coli DH5alpha expressing beta-lactamase KPC-3 by CLSI broth microdilution method; type: functional; details: DH5[alpha]
# Pseudomonas aeruginosa [28] = experiment: Ratio of MIC for Pseudomonas aeruginosa PAO1 harboring siderophore receptor fptA mutant in MHB medium to MIC for Pseudomonas aeruginosa PAO1 harboring siderophore receptor fptA mutant in medium containing low-Fe by CLSI broth microdilution method; type: functional
# Pseudomonas aeruginosa [29] = experiment: Antibacterial activity against Pseudomonas aeruginosa PAO1 harboring siderophore receptor piuA mutant in medium containing aztreonam and low-Fe by CLSI broth microdilution method; type: functional
# Pseudomonas aeruginosa [30] = experiment: Ratio of MIC for Pseudomonas aeruginosa PAO1 harboring siderophore receptor fpvA mutant to MIC for wild type Pseudomonas aeruginosa PAO1 in medium containing low-Fe by CLSI broth microdilution method; type: functional; outline: as §2
# Escherichia coli [31] = experiment: Antibacterial activity against Escherichia coli DH5alpha expressing beta-lactamase CTX-M-15 by CLSI broth microdilution method; type: functional; details: DH5[alpha]
# Escherichia coli [32] = experiment: Antibacterial activity against Escherichia coli DH5alpha expressing beta-lactamase SHV-12 by CLSI broth microdilution method; type: functional; details: DH5[alpha]
# Pseudomonas aeruginosa [33] = experiment: Ratio of MIC for Pseudomonas aeruginosa PAO1 harboring siderophore receptor piuA mutant to MIC for wild type Pseudomonas aeruginosa PAO1 in medium containing aztreonam and low-Fe by CLSI broth microdilution method; type: functional
smiles,measurement,setting,value
CC(C)(O/N=C(\C(=O)N[C@H]1CON(C2(C(=O)O)C[C@H](N3C(=O)c4cc(O)c(O)cc4C3=O)C(=O)O2)C1=O)c1csc(N)n1)C(=O)O (stereo partly drawn),MIC,Pseudomonas aeruginosa [1],2 µg/mL
same,MIC,Pseudomonas aeruginosa [2],0.5 µg/mL
same,Ratio,Pseudomonas aeruginosa [3],1
same,Ratio,Pseudomonas aeruginosa [4],16
same,IC50,[5],46 nM
same,Ratio,Pseudomonas aeruginosa [6],>=16
same,MIC,Pseudomonas aeruginosa [7],0.5 µg/mL
same,MIC,Pseudomonas aeruginosa [8],4 µg/mL
same,MIC,Pseudomonas aeruginosa [9],0.5 µg/mL
same,MIC,Pseudomonas aeruginosa [10],8 µg/mL
same,MIC,Escherichia coli [11],0.03 µg/mL
same,Ratio,Pseudomonas aeruginosa [12],1
same,Ratio,Pseudomonas aeruginosa [13],1
same,MIC,Pseudomonas aeruginosa [14],16 µg/mL
same,Ratio,Pseudomonas aeruginosa [15],32
same,MIC,Pseudomonas aeruginosa [16],4 µg/mL
same,MIC,Escherichia coli [17],0.25 µg/mL
same,IC50,[18],3700 nM
same,MIC,Pseudomonas aeruginosa [19],4 µg/mL
same,Ratio,Pseudomonas aeruginosa [20],1
same,MIC,Pseudomonas aeruginosa [21],0.06 µg/mL
same,MIC,Pseudomonas aeruginosa [22],8 µg/mL
same,Ratio,Pseudomonas aeruginosa [23],>=8
same,MIC,Pseudomonas aeruginosa [24],4 µg/mL
same,MIC,Pseudomonas aeruginosa [25],8 µg/mL
same,MIC,Pseudomonas aeruginosa [26],0.5 µg/mL
same,MIC,Escherichia coli [27],0.03 µg/mL
same,Ratio,Pseudomonas aeruginosa [28],64
same,MIC,Pseudomonas aeruginosa [29],4 µg/mL
same,Ratio,Pseudomonas aeruginosa [30],1
same,MIC,Escherichia coli [31],0.015 µg/mL
same,MIC,Escherichia coli [32],0.015 µg/mL
same,Ratio,Pseudomonas aeruginosa [33],1
